Screening results deposited in PubChem by Sanford-Burnham Center for Chemical Genomics.
G6PDH CS: L. mesenteroides G6PDH inhibitors, counter-screen for G6PDH-coupled screening assays, biochemical, Leuconostoc mesenteroides enzyme; inhibition, % at 5 µM; AID 1020, 2008; 0.12% of 200,000 active; glucose-6-phosphate dehydrogenase [Leuconostoc mesenteroides]; Purified L. mesenteroides G6PDH, diaphorase/resazurin coupled fluorescence, 45 min; in the data active = inhibition above about 50%
PfGluPho inh: PfG6PD enzyme inhibitors, primary screen, biochemical, fluorescence intensity, uHTS. glucose-6-phosphate dehydrogenase-6-phosphogluconolactonase (Plasmodium falciparum 3D7). PfGluPho enzyme, NADPH resazurin-diaphorase fluorescence. inhibition, % at 20 µM. 0.78% of 350,000 active;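 active = inhibition reaching at least a set limit at 20 µM in the primary screen, cut at about 59% in these data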;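 also: 0% = DMSO wells with substrate and 100% = DMSO wells lacking glucose-6-phosphate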
Diaphorase act: compounds boosting diaphorase resazurin reduction – biochemical, uHTS, resorufin fluorescence, counter-screen for diaphorase-coupled primary assays, primary screen; Diaphorase/resazurin coupled assay, 16 min; stronger effect = higher value; 1 = vehicle wells, 0 = NADH-free wells; activation factor at 20 µM; 0.005% of 190,000 active;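 active = diaphorase activity raised at least twofold by the compound at 20 µM; inactive = activation factor below 2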
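Assay system: Purified diaphorase enzyme from Clostridium kluyveri | Amount: Enzyme 0.07 U/mL final | Dosing: Compound 20 µM once, DMSO 1% | Timing: 16 min reaction at room temperature | Detection: Fluorescence, excitation 544 nm and emission 590 nm | Evaluation: Higher resorufin formation from activation or reduction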
Diaph inh CS: diaphorase inhibitors and chemical oxidizers, primary screen, counter-screen for diaphorase-coupled primary assays, biochemical, uHTS, resorufin fluorescence; AID 1217, 2008; inhibition, % at 20 µM; 0.69% of 190,000 active; diaphorase resazurin-to-resorufin fluorescence, NADH, 16 min; bacterial (C. kluyveri) enzyme, not human;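 active = primary screen inhibition at 20 µM above a set limit, cut at about 50% in these data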;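 also: plate controls were DMSO with full reaction for no effect and wells lacking NADH for full effect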
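Assay system: diaphorase enzyme from Clostridium kluyveri; Input: enzyme working solution with 0.14 U/mL diaphorase; Timing: 16 min at room temperature; Technique: resorufin fluorescence, excitation 544 nm, emission 590 nm; Benchmarks: positive control minus NADH, DMSO neutral control.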
HKDC1 inh: HKDC1 hexokinase inhibitors, primary screen, biochemical, fluorescence, uHTS | recombinant HKDC1, G6PDH/diaphorase resazurin coupled fluorescence | 0.16% of 340,000 active | AID 493160, 2011 | inhibition, % at 20 µM;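 active = inhibition above about 35% when tested at 20 µM, limit read from the data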;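 also: plate controls were DMSO wells with enzyme for no effect and DMSO wells lacking enzyme for full effect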
Target sequence (Q2TB90 whole entry, looked up): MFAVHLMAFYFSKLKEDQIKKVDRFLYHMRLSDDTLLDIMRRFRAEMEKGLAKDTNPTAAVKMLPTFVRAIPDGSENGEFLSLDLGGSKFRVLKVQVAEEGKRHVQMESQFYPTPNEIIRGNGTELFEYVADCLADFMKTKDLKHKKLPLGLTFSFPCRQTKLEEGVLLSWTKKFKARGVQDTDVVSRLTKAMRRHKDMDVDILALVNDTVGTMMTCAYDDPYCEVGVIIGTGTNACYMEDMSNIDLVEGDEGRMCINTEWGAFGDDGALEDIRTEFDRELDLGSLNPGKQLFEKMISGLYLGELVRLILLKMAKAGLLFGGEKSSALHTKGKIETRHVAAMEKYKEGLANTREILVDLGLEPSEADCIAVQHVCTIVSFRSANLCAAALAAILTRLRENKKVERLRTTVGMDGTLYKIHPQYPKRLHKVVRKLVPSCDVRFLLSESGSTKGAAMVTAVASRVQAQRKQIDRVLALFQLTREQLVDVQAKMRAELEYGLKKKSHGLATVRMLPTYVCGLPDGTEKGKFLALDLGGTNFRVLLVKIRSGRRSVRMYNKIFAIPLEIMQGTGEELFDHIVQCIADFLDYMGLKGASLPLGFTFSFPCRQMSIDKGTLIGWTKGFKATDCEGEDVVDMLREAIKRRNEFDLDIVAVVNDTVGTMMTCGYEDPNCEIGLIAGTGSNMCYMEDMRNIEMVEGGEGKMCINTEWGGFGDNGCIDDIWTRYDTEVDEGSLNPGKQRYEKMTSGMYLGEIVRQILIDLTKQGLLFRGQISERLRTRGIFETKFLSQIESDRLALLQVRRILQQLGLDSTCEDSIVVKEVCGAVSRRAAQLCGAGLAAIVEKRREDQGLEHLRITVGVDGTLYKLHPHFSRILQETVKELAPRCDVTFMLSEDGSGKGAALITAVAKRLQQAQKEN
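Material – in-house recombinant HK5 (HKDC1) enzyme · Quantity – HKDC1 at 5 µg/mL · Buffer or medium – pH 8.0 Tris buffer with 10 mM MgCl2 · Reagent – glucose with 1 mM ATP · Dosing – single 20 µM dose · Times – reaction time 90 min, room temperature, protected from light · Technique – resorufin fluorescence at 613 nm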
The depositor's hits bear a star; . = not tested or not shown. Sampled rows, rich in hits. Any-hit rate of the full collection: about 1.3%.

SMILES	G6PDH CS	PfGluPho inh	Diaphorase act	Diaph inh CS	HKDC1 inh
O=C(CCN1C(=O)/C(=C\c2ccccc2F)SC1=S)N1CCCCC1	.	-16	.	.	5
COc1ccc(-c2cn3cccc(C)c3n2)cc1F	6	26	0.8	17	-5
Cc1[nH]c2ccc(C(=O)Nc3ccncc3)cc2c1C	.	53	.	.	3
Cc1cccc(OCC(=O)N/N=C/c2ccc(N(C)C)cc2)c1	10	0	0.4	55*	1
CC1=[N+](C)c2c(ccc3cccnc23)C1(C)C	19	44	0.3	65*	10
CCC(=O)NC(c1cccs1)c1ccc2cccnc2c1O (stereo not drawn)	27	-25	0.4	58*	-25
COc1cccc(/C=N/Nc2nc3ccccc3n3cnnc23)c1	-14	6	0.9	9	6
CC1CCc2c(sc(NC(=O)c3ccc(N4C(=O)CCC4=O)cc3)c2C(N)=O)C1 (stereo not drawn)	.	-1	.	.	6
COc1ccc(OC)c(NC(=O)CSc2nc(=O)n(Cc3ccccn3)c3c2CCC3)c1	.	7	.	.	-3
CN(C)c1cc(N/N=C\c2ccccc2)nc(N(C)C)n1	54*	17	0.5	52*	8
O=C(c1ccc(S(=O)(=O)Nc2ccccc2F)cc1)N1CCN(c2ccccc2O)CC1	.	-10	.	.	8
c1ccc2nc3c(nc2c1)c1ccccc1n3CCN1CCOCC1	-20	33	0.8	16	-1
N#Cc1c(-c2ccccc2)[nH]c(=S)[nH]c1=O	3	-18	0.5	51*	5
Cc1ccc(CCN2CC(C(=O)NC3CCC(C)CC3)CC2=O)cc1 (stereo not drawn)	.	-1	.	.	.
O=C(c1sc2cc(F)ccc2c1Cl)N1CCN(c2cccc(Cl)c2)CC1	-21	9	0.8	22	-12
Cc1c2cc(O)c(=O)cc-2oc2cc(O)c(O)cc12	18	51	0.2	80*	29
CC(C)(C)C(=O)NC(=S)Nc1sc2c(c1C(N)=O)CCC2	0	-2	0.5	50*	5
O=C1C2=C(c3ccccc31)[N+](=O)[C@@H]1CCCC[C@@H]1N2[O-]	28	16	0.2	76*	6
Nc1ccc2c(c1)OC1(CCCC1)O2	12	49	0.5	52*	15
Cc1cccc(C(=O)NC(=S)Nc2ccccc2C(=O)O)c1	9	20	0.5	51*	-10
Cc1nc2ccccc2n1C(=O)c1ccc(Cl)cc1[N+](=O)[O-]	17	7	0.5	54*	-9
Cc1cccc(C(=O)N=c2c(C#N)cc3c(=O)n4cccc(C)c4nc3n2Cc2ccco2)c1	15	33	0.4	60*	32
CCC(C(=O)Nc1cc(C(=O)Nc2cc(C)ccn2)ccc1Cl)c1ccccc1 (stereo not drawn)	0	5	0.9	14	11
O=C(CN1C(=O)COc2ccccc2C1=O)c1ccc2c(c1)OCCO2	.	12	.	.	1
CCCCCN(C(=O)CCC(=O)OCc1cccc(Br)c1)c1c(N)n(CCCC)c(=O)[nH]c1=O	.	-36	.	.	-2
SMILES	G6PDH CS	PfGluPho inh	Diaphorase act	Diaph inh CS	HKDC1 inh
CSc1nc(-c2ccccc2)[nH]c(=S)c1C(C)=O	-2	-18	0.3	73*	0
CCC1=C(c2ccc(C)cc2)S(=O)(=O)N=C1N1CCC(C(=O)NCCCN2CCCCC2C)CC1 (stereo not drawn)	.	-5	.	.	-6
CCCn1c(CNc2ccccc2O)nc2ccccc21	62*	34	0.7	32	12
CC(=O)c1ccc(NC(=O)CSc2nc3[nH]c(=O)cc(O)c3s2)cc1	.	-27	.	.	2
Cc1ccc(O)c(N=Cc2cc(Cc3ccccc3)cc([N+](=O)[O-])c2O)c1	32	45	0.4	64*	17
CCOC(=O)c1c(C)oc2c1c1c(c3ccccc32)OCN(Cc2cccnc2)C1	13	41	0.5	53*	17
FC(F)Oc1ccc(NC(=S)NCc2ccccc2)cc1	-13	4	0.9	12	-6
Oc1ccc(-c2nc(-c3ccc(O)c(O)c3)cs2)cc1	25	37	0.4	63*	-1
CCCCCC(=O)N1C[C@H](n2cc(COC(=O)c3ccccc3)nn2)[C@@H](O)C[C@@H]1c1ccc(OC)cc1	.	17	.	.	.
COc1ccc(C(=O)C(c2ccccc2)N2CCOCC2)cc1 (stereo not drawn)	10	-21	1.1	-13	2
Cc1cccc(-c2n[nH]c(=S)n2/N=C/C=C/c2ccco2)c1	.	21	.	.	4
COc1cccc(-c2nn(C)c3sc(C(=O)NCc4ccc5c(c4)OCO5)cc23)c1	0	17	0.8	23	0
COc1ccc(C(=O)CC(C(=O)O)c2ccc(OC)c(OC)c2)cc1OC (stereo not drawn)	.	-5	.	.	.
COc1ccccc1CCNC(=O)c1cnn2c(C(F)F)cc(C)nc12	-9	18	0.8	21	21
CCCSc1cc(NCCOC(=O)CCC)c([N+](=O)[O-])c2nonc12	-12	36	0.5	51*	7
Cc1cc(OCC(=O)N2CCN(c3ccccn3)CC2)cc(C)c1Br	.	19	.	.	0
COc1cc(Cl)c(S(=O)(=O)N2CCCC2)cc1Cl	3	-7	.	.	-5
O=c1nc(/C=C/c2cccn2-c2ccc([N+](=O)[O-])cc2)cc(C(F)(F)F)[nH]1	7	1	0.7	33	16
CCOC(=O)C1=CN(Cc2ccco2)S(=O)(=O)NC1c1ccc(C(F)(F)F)cc1 (stereo not drawn)	.	29	.	.	11
O=c1c(O[C@@H]2O[C@H](CO)[C@H](O)[C@H](O)[C@H]2O)c(-c2ccc(O)c(O)c2)oc2cc(O)cc(O)c12	28	.	0.4	56*	.
Cc1ccc(S(=O)(=O)n2cc(CO)c3ccccc32)cc1	.	12	.	.	1
Cc1occc1-c1nnc(SCC(=O)c2cc3ccccc3oc2=O)o1	-1	-5	0.5	51*	-2
CC1CCCCN1c1nnc(NC(=O)Cn2c(=O)oc3ccccc32)s1 (stereo not drawn)	7	-11	0.4	62*	0
